One block for each compound: values may come before it.
What was measured:
[1] = molecular target: Sodium channel protein type 10 subunit alpha (Mus musculus, UniProt Q6QIY3); test: Inhibition of mouse recombinant Nav1.8 channel expressed in HEK293 cells by isotopic efflux assay; format: cell-based
[2] = molecular target: Sodium channel protein type 10 subunit alpha (Rattus norvegicus) (UniProt Q62968); test: Blockade of Nav1.8 channel in rat dorsal root ganglion neurons assessed as inhibition of TTX-R current at 0.3 uM by whole cell patch clamp technique; format: tissue-based
In short: (§1)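 Whole-cell voltage clamp of TTX-resistant currents in dissociated rat DRG neurons. Pipette (mM): CsF 135, NaCl 5, CsCl 10, EGTA 5, HEPES 10, pH 7.2. Bath (mM): NaCl 22, choline Cl 110, CaCl2 1.8, MgCl2 0.8, HEPES 10, glucose 5, pH 7.4. Inactivated-state protocol with pre-pulse at V1/2 (−40 mV). Mean ± SEM of two to six determinations.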

[3] = molecular target: T1, Sodium channel protein type 10 subunit alpha (Homo sapiens, UniProt Q9Y5Y9); test: Inhibition of human recombinant Nav1.8 channel expressed in HEK293 cells at 0.3 uM by whole cell voltage clamp technique; format: cell-based
In short: (§2)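 HEK293 cells stably expressing recombinant human sodium channels, grown in high-glucose DMEM, 10% FBS, 2 mM sodium pyruvate, G418. Whole-cell voltage clamp; pipettes 0.8–2.5 MΩ; internal (mM) 135 CsF, 10 CsCl, 5 EGTA, 5 NaCl, 10 HEPES, pH 7.3 with CsOH. Holding pre-pulse set at midpoint of steady-state inactivation for each subtype.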

[4] = molecular target: Sodium channel protein type 10 subunit alpha (Rattus norvegicus, UniProt Q62968); test: Blockade of Nav1.8 channel in rat dorsal root ganglion neurons assessed as inhibition of TTX-R current by whole cell patch clamp technique; format: tissue-based; in short: as §1
[5] = molecular target: T1, Sodium channel protein type 10 subunit alpha; test: Inhibition of human recombinant Nav1.8 channel expressed in HEK293 cells by whole cell voltage clamp technique; format: cell-based; in short: as §2
[6] = molecular target: Sodium channel protein type 2 subunit alpha (Homo sapiens, UniProt Q99250); test: Inhibition of human recombinant Nav1.2 channel expressed in HEK293 cells by whole cell voltage clamp technique; format: cell-based
In short: (§3)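 HEK293 cells stably expressing recombinant human sodium channels, grown in high-glucose DMEM, 10% FBS, 2 mM sodium pyruvate, G418. Holding pre-pulse set at midpoint of steady-state inactivation for each subtype.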

[7] = molecular target: Sodium channel protein type 5 subunit alpha (Homo sapiens, UniProt Q14524); test: Inhibition of human recombinant Nav1.5 channel expressed in HEK293 cells by whole cell voltage clamp technique; format: cell-based; in short: as §3
Rattus norvegicus [8] = test: Analgesic activity in po dosed Sprague-Dawley rat assessed as attenuation of mechanical allodynia in chung model of neuropathic pain; format: functional
Rattus norvegicus [9] = test: Effect on locomotor activity in po dosed Sprague-Dawley rat; format: functional
In short: (§4)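 Open-field locomotor activity recorded with photobeam activity monitors during the light cycle; groups of at least six rats, mean ± SEM.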

Rattus norvegicus [10] = test: Analgesic activity in po dosed Sprague-Dawley rat by edge test; format: functional
In short: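 Balance test: rats placed on 0.5-cm-thick edges of a 40 × 40 × 36 cm plexiglass box, must pull up onto the edge and avoid falling; cut-off 2 min. Groups of at least six rats.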

[11] = Ratio of drug level in brain to plasma in Sprague-Dawley rat; format: ADME; conditions: for Kp: Sprague-Dawley, brain and plasma
[12] = Plasma clearance in Sprague-Dawley rat at 10 mg/kg; format: ADME, organism-based; set-up: dose 10 mg/kg
In short: (§5)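 Rat pharmacokinetics after administration at 10 mg/kg in 10% DMSO/PEG400.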

[13] = Cmax in Sprague-Dawley rat at 10 mg/kg, po; format: ADME, organism-based; set-up: dose 10 mg/kg, route oral; conditions: in vivo; in short: as §5
[14] = Volume of distribution at steady state in Sprague-Dawley rat at 10 mg/kg; format: ADME, organism-based; set-up: dose 10 mg/kg; conditions: in vivo, read-out: Vdss; in short: as §5
[15] = Oral bioavailability in Sprague-Dawley rat at 10 mg/kg; format: ADME, organism-based; conditions: in vivo; in short: as §5
Rattus norvegicus [16] = test: Analgesic activity in po dosed Sprague-Dawley rat by rotarod test; format: functional
In short: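 Accelerating rotorod: after 30-min acclimation, rats placed on 9-cm rod ramping 0–20 rpm over 60 s; latency to fall recorded, maximum 60 s; three training sessions per rat. Groups of at least six rats; mean ± SEM.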

[17] = molecular target: T1, Sodium channel protein type 10 subunit alpha; test: Inhibition of human recombinant Nav1.8 channel expressed in HEK293 cells at 0.1 uM by whole cell voltage clamp technique; format: cell-based; in short: as §2
[18] = molecular target: T1, Sodium channel protein type 10 subunit alpha; test: Inhibition of human recombinant Nav1.8 channel expressed in HEK293 cells at 1 uM by whole cell voltage clamp technique; format: cell-based; in short: as §2
[19] = molecular target: Sodium channel protein type 10 subunit alpha (Rattus norvegicus) (UniProt Q62968); test: Blockade of Nav1.8 channel in rat dorsal root ganglion neurons assessed as inhibition of TTX-R current at 0.1 uM by whole cell patch clamp technique; format: tissue-based; in short: as §1
[20] = molecular target: Sodium channel protein type 10 subunit alpha (Rattus norvegicus) (UniProt Q62968); test: Blockade of Nav1.8 channel in rat dorsal root ganglion neurons assessed as inhibition of TTX-R current at 0.03 uM by whole cell patch clamp technique; format: tissue-based
In short: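 Dissociated rat DRG neurons; TTx-r currents recorded by whole-cell voltage clamp. Holding pre-pulse was set at the steady-state inactivation midpoint (V1/2 = −40 mV), giving an inactivated-state protocol. Pipette solution (mM): CsF 135, NaCl 5, CsCl 10, EGTA 5, HEPES 10, pH 7.2. Bath solution (mM): NaCl 22, choline Cl 110, CaCl2 1.8, MgCl2 0.8, HEPES 10, glucose 5, pH 7.4. Percent inhibition is the mean of 2–6 determinations ± SEM.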

[21] = molecular target: T1, Sodium channel protein type 10 subunit alpha; test: Inhibition of human recombinant Nav1.8 channel expressed in HEK293 cells at 0.03 uM by whole cell voltage clamp technique; format: cell-based; in short: as §2
Rattus norvegicus [22] = test: Cardiovascular effect in iv dosed Sprague-Dawley rat assessed as decrease in mean arterial blood pressure; format: functional, Artery; set-up: scale not given: the % may be the effect or the level left
In short: (§6)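 Anesthetized rats: after a 30-min control period, blocker or vehicle (PEG-400) infused intravenously as five successive 30-min infusions at 1×, 3×, 10×, 30× and 100× of calculated therapeutic dose; blood sample and hematocrit taken after infusion; mean arterial pressure and heart rate monitored.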

Rattus norvegicus [23] = test: Cardiovascular effect in iv dosed Sprague-Dawley rat assessed as decrease in heart rate; format: functional; set-up: scale not given: the % may be the effect or the level left; in short: as §6
Rattus norvegicus [24] = test: Effect on locomotor activity in Sprague-Dawley rat at 230 umol/kg; format: functional; in short: as §4
[25] = molecular target: Sodium channel protein type 10 subunit alpha (Rattus norvegicus) (UniProt Q62968); test: Blockade of Nav1.8 channel in rat dorsal root ganglion neurons assessed as inhibition of TTX-R current at 1 uM by whole cell patch clamp technique; format: tissue-based; in short: as §1

Chain of Sodium channel protein type 10 subunit alpha (Rattus norvegicus, UniProt Q62968) (Q62968 whole entry): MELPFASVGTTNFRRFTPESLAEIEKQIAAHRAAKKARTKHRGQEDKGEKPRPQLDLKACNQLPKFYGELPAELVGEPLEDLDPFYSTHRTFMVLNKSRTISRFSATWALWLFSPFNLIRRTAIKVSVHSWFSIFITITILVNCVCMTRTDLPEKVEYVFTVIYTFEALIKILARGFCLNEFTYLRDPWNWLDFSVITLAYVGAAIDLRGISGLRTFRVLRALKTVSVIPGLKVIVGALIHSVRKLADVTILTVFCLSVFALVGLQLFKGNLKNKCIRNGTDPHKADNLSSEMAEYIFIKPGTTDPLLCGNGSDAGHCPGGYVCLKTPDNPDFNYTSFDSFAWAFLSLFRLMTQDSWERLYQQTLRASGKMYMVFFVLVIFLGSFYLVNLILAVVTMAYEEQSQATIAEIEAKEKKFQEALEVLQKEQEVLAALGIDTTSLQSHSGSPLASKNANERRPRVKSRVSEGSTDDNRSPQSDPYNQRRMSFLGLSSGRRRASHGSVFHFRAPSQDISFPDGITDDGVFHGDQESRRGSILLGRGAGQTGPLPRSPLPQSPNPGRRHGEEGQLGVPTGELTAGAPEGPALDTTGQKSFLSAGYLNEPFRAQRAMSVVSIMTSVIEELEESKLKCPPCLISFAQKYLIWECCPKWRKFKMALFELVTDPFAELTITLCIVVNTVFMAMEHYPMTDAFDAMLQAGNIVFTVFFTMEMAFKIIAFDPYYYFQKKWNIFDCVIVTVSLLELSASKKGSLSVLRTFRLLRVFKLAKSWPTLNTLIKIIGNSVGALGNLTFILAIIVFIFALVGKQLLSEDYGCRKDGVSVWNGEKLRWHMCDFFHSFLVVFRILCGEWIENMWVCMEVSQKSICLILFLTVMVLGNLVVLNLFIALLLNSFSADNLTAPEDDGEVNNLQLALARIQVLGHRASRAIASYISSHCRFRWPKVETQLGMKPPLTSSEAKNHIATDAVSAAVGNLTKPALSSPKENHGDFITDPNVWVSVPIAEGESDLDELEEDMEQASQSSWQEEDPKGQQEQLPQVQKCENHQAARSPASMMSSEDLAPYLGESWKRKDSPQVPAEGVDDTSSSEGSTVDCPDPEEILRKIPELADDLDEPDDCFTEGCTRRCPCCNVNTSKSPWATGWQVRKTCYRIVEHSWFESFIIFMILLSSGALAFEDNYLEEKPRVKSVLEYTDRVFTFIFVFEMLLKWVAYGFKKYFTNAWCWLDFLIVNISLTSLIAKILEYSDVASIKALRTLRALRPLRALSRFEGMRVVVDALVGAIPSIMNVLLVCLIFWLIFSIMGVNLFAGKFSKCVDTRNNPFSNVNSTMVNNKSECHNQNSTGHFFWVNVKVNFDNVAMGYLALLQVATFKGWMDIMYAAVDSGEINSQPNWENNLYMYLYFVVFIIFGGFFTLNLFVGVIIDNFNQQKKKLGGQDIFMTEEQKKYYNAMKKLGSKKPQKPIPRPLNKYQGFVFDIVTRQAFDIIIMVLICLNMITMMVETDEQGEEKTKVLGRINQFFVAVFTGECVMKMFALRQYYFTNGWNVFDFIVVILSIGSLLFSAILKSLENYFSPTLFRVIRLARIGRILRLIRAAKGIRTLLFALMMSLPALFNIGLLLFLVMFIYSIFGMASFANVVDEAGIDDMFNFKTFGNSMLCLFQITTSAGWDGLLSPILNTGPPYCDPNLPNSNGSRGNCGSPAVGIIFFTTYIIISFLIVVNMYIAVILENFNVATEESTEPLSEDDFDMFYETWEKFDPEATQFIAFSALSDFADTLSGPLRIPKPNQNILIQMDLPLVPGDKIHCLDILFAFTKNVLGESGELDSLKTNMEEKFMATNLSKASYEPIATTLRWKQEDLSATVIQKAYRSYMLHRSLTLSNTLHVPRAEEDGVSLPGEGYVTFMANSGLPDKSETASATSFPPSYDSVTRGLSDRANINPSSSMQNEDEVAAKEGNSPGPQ
Chain of Sodium channel protein type 10 subunit alpha (Rattus norvegicus) (Q62968 whole entry, looked up): as the sequence (Q62968 whole entry) above
Chain of Sodium channel protein type 10 subunit alpha (Mus musculus, UniProt Q6QIY3) (Q6QIY3 whole entry): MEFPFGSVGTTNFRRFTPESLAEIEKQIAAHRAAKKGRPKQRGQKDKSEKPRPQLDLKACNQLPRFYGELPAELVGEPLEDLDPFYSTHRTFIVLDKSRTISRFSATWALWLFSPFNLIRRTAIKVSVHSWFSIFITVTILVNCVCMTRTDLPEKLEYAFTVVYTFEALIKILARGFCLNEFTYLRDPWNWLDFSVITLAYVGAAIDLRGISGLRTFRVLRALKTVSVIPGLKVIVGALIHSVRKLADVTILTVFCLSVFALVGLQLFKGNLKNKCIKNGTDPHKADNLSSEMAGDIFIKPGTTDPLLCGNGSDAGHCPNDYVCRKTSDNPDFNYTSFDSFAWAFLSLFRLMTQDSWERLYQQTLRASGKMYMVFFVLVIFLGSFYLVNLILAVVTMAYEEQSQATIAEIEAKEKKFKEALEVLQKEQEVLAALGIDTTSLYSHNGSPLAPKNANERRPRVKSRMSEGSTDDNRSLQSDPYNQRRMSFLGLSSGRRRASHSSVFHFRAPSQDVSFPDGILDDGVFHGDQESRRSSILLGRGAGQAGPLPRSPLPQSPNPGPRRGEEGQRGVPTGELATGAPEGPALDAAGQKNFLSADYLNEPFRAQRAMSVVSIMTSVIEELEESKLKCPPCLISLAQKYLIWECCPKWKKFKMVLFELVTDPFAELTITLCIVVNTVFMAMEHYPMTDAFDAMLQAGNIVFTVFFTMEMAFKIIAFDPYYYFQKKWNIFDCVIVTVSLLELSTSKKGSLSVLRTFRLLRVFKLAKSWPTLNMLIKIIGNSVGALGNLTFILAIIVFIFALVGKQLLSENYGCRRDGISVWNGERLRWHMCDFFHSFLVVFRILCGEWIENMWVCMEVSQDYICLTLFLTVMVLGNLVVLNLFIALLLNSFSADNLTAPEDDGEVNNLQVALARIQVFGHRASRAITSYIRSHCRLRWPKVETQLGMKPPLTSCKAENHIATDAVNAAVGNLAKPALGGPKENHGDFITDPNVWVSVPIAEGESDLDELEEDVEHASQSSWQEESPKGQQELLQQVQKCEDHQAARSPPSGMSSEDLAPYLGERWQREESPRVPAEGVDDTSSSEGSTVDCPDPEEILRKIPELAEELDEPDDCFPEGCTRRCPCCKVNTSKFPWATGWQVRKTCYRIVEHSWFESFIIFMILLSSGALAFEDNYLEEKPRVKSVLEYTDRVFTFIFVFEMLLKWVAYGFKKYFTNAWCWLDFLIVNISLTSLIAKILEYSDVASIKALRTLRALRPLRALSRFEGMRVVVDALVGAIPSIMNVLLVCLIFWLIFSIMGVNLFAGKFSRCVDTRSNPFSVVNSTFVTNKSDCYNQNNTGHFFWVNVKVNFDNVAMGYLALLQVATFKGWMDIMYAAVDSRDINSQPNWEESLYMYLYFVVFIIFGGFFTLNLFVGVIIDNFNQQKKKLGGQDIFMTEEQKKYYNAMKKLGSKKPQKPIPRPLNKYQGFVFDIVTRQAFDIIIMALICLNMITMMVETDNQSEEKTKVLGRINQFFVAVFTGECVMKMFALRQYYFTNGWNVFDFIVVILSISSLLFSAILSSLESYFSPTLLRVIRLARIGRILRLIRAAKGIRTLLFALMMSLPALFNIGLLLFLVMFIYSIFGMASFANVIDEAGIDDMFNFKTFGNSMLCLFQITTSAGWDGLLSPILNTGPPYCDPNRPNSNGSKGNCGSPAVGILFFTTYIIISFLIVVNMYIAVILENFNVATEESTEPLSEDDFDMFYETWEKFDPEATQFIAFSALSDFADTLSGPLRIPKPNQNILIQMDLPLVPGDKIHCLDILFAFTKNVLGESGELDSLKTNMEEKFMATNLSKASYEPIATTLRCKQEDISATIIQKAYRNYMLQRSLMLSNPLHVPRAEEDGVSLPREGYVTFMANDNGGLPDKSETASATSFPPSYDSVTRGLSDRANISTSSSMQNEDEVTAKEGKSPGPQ

SMILES: O=C(c1ccc(-c2cccc(Cl)c2)o1)N1CCN(C2CCCCC2)CC1
inhibition [17]: 22%
inhibition [18]: 80%

SMILES: Nc1nnc(-c2cccc(Cl)c2Cl)c(N)n1 [LAMOTRIGINE]
IC50 [4]: 25000 nM
IC50 [5]: 96000 nM
IC50 [6]: 10000 nM
IC50 [7]: 62000 nM
ED50 (Rattus norvegicus [8]): 47 µmol/kg
ED50 (Rattus norvegicus [9]): > 390 µmol/kg
ED50 (Rattus norvegicus [10]): > 390 µmol/kg
Ratio ([11]; brain): 26
clearance [12]: 1 mL/min/kg
Cmax [13]: 3500 ng/mL
Vd [14]: 0.98 L/kg
bioavailability [15]: 79%
ED50 (Rattus norvegicus [16]): > 390 µmol/kg

SMILES: O=C(c1ccc(-c2ccc(Oc3ccccc3)cc2)o1)N1CCN(C2CCCCC2)CC1
inhibition [25]: 67%
inhibition [3]: 93%
inhibition [21]: 68%

SMILES: CN(C)c1ccc(-c2ccc(C(=O)N3CCN(C4CCCCC4)CC3)o2)cc1
inhibition [18]: 65%

SMILES: C[C@@H](NC(=O)c1ccc(-c2ccc(Cl)cc2)o1)C(=O)N1CCN(CCCOc2ccc(C(=O)C3CC3)cc2)CC1
IC50 [5]: 1000 nM

SMILES: O=C(c1ccc(-c2ccc(Cl)cc2Cl)o1)N1CCN(C2CCCCC2)CC1
inhibition [3]: 12%

Continued, in another order:

IC50 [1]: 1000 nM
inhibition [2]: 50%
inhibition [3]: 58%
IC50 [4]: 390 nM
IC50 [5]: 300 nM
IC50 [6]: 350 nM
Kp [11]: 9
clearance [12]: 45 mL/min/kg
Cmax [13]: 470 ng/mL
Vd [14]: 7.8 L/kg
bioavailability [15]: 48%
SMILES: O=C(c1ccc(-c2ccc(Cl)cc2)o1)N1CCN(C2CCCCC2)CC1
IC50 [7]: 2300 nM
ED50 (Rattus norvegicus [8]): 37 µmol/kg
ED50 (Rattus norvegicus [9]): > 300 µmol/kg
ED50 (Rattus norvegicus [10]): > 300 µmol/kg
ED50 (Rattus norvegicus [16]): > 300 µmol/kg

inhibition [19]: 58%
inhibition [20]: 20%
inhibition [17]: 81%
inhibition [21]: 57%
IC50 [4]: 90 nM
IC50 [5]: 30 nM
Kp [11]: 8
clearance [12]: 127 mL/min/kg
Cmax [13]: 570 ng/mL
Vd [14]: 13.4 L/kg
bioavailability [15]: 7%
SMILES: CC(C)(C)c1ccc(-c2ccc(C(=O)N3CCN(C4CCCCC4)CC3)o2)cc1
IC50 [7]: 100 nM
ED50 (Rattus norvegicus [8]): 4.7 µmol/kg
ED50 (Rattus norvegicus [10]): > 300 µmol/kg
Activity (Rattus norvegicus [22]): 11%
Activity (Rattus norvegicus [23]): 27%
ED50 (Rattus norvegicus [16]): > 300 µmol/kg
Activity (Rattus norvegicus [24]): 38%

IC50 [1]: 32000 nM
SMILES: O=C(c1ccc(-c2ccc(Cl)cc2)o1)N1CCOCC1

IC50 [1]: 2400 nM
inhibition [2]: 65%
SMILES: CN(C)CC(C)(C)CNC(=O)c1ccc(-c2ccc(Cl)cc2)o1

inhibition [25]: 55%
inhibition [3]: 32%
SMILES: CN1CCN(C(=O)c2ccc(-c3ccc(C(C)(C)C)cc3)o2)CC1

From ChEMBL document CHEMBL1150418, “Discovery of potent furan piperazine sodium channel blockers for treatment of neuropathic pain” (Bioorg Med Chem, 2008)
